Source: ChEMBL document CHEMBL1128748, “Novel acridine-triazenes as prototype combilexins: synthesis, DNA binding, and biological activity” (J Med Chem, 1995)

Columns and labels:
[1] = system: Nucleic Acid; assay: Inhibitory concentration against DNA-bound ethidium for cytotoxicity; assay type: functional
[2] = system: Nucleic Acid; assay: Inhibitory concentration against ethidium in DNA-binding assay with [poly(dA-dT)]2 (synthetic oligonucleotide); assay type: nucleic-acid assay
Outline: (§1)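 Quenching of DNA-bound ethidium at pH 5.0 (9.3 mM NaCl, 2 mM NaOAc, 0.1 mM EDTA, ionic strength 0.01 M). Synthetic DNA 20 μM with 2 μM ethidium bromide, 20 °C. Drug added serially from about 5 mM DMSO stock. Excitation 546 nm, emission 595 nm. Q is the drug concentration giving 50% fluorescence loss, mean of three.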

[3] = system: L1210; assay: Concentration required to inhibit the cell growth by 50 % after 48 hr in L1210 leukemic cells.; assay type: functional, cell-based; settings: Mus musculus, L1210, 48 h
Outline: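 Mouse L1210 leukemia cells at 5 × 10³ cells/mL. Exposed to drug for 48 h at 37 °C; stocks held ≤0.5% v/v DMSO. Surviving cells were counted with a Coulter counter against drug-free controls to give IC50. Run in duplicate.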

[4] = system: Calf thymus DNA; assay: Induced change in DNA-biphasic melting (deltaTm) with calf thymus DNA at […]; assay type: functional; settings: Bos taurus
Outline: (§2)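 Thermal denaturation in stoppered quartz cuvettes. DNA in 10 mM sodium phosphate, 1 mM EDTA, at pH 6.00 (CT-DNA, poly(dA-dT), poly(dG-dC)) or pH 7.00 (CT-DNA only). Working DNA 100 μM; ligand added in DMSO to 20 μM final (drug:DNA 1:5). DMSO up to 6.25% v/v, with linear correction. Heated at 1 °C/min and followed by A260. ΔTm is ligand minus drug-free control, mean of three.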

[5] = system: Nucleic Acid; assay: Induced change in DNA-melting (deltaTm) with [poly(dG-dC)]2 at […]; assay type: functional; outline: as §2
[6] = system: A2780; assay: Concentration required to inhibit the cell growth by 50 % after 96 hr […].; assay type: functional, cell-based; settings: Homo sapiens, A2780, 96 h
Outline: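 A2780 cells in DMEM with 10% FCS, glutamine, insulin and hydrocortisone, plated at (0.1–5) × 10³ per well and attached overnight. DMSO stocks (≤0.5% v/v) were diluted in pH 7.0 buffer. Continuous drug exposure for 96 h. TCA fixation, sulforhodamine B staining, Tris solubilization, absorbance at 540 nm. IC50 taken against solvent-treated drug-free controls.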

[7] = system: Calf thymus DNA; assay: Inhibitory concentration against ethidium in DNA-binding assay; assay type: nucleic-acid assay; settings: Bos taurus
Outline: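 Ethidium displacement from CT-DNA at pH 5.0 (9.3 mM NaCl, 2 mM NaOAc, 0.1 mM EDTA), with 1.26 μM ethidium bromide and 1 μM CT-DNA, 20 °C. Drug added serially from about 5 mM DMSO stock. Excitation 546 nm, emission 595 nm. CC50 is the concentration halving bound-ethidium fluorescence, mean of three.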

[8] = system: Nucleic Acid; assay: Induced change in DNA-melting (deltaTm) with [poly(dA-dT)]2 at […]; assay type: functional; outline: as §2
[9] = system: Nucleic Acid; assay: Inhibitory concentration against ethidium in DNA-binding assay with [poly(dG-dC)]2 (synthetic oligonucleotide); assay type: nucleic-acid assay; outline: as §1
[10] = system: Calf thymus DNA; assay: Change in DNA-melting (deltaTm) with calf thymus DNA at […]; assay type: functional; settings: Bos taurus; outline: as §2
[11] = system: Calf thymus DNA; assay: Change in DNA-melting (deltaTm) with calf thymus DNA at pH 7.0; assay type: functional; settings: Bos taurus; outline: as §2
[12] = system: Calf thymus DNA; assay: (§3) Induced change in DNA-melting (deltaTm) with calf thymus DNA at pH 7.0; assay type: nucleic-acid assay; settings: Bos taurus; outline: as §2
[13] = system: Calf thymus DNA; assay: as §3; assay type: functional; settings: Bos taurus; outline: as §2
[14] = system: L1210; assay: Inhibitory concentration against L1210 leukemic cell proliferation over 24 hr; settings: Mus musculus, L1210, 24 h
[15] = system: Calf thymus DNA; assay: Induced change in DNA-biphasic melting (deltaTm) with calf thymus DNA at pH 7.0; assay type: functional; settings: Bos taurus; outline: as §2
[16] = system: Nucleic Acid; assay: Induced change in DNA-melting (deltaTm) with [poly(dA-dT)]2 at pH 65.0; assay type: functional; outline: as §2
[17] = system: Calf thymus DNA; assay: Induced change in DNA-melting (deltaTm) with calf thymus DNA at […]; assay type: functional; settings: Bos taurus; outline: as §2

Row | Q [2] | IC50 [3] | IC50 [6] | Q [7] | Q [9] | Tm shift [12] | IC50 [14] | Structure (SMILES) | CC50 [1] | Tm shift [4] | Tm shift [5] | Tm shift [8] | Tm shift [10] | Tm shift [11] | Tm shift [13] | Tm shift [15] | Tm shift degreeC [16] | Tm shift [17]
1 | 14 µM | 3 µM | 3.8 µM | 17 µM | 34 µM | – | – | Cc1nc(-c2c3ccccc3nc3ccccc23)sc1CCOC(=O)c1ccc(/N=N/Nc2cccc(C(=O)OCCN(C)C)c2)cc1 | 1.2 µM | 2.1 °C | < 0.2 °C | 1.6 °C | – | – | – | – | – | –
2 | 22 µM | – | > 100 µM | 21 µM | 19 µM | – | – | Cc1nc(-c2c3ccccc3nc3ccccc23)sc1CCO | 190 µM | – | < 0.2 °C | 0.7 °C | 1 °C | < 0.2 °C | – | – | – | –
3 | 5 µM | 32 µM | – | 9 µM | 19 µM | – | – | N=C(N)c1ccc(/N=N/Nc2ccc(C(=N)N)cc2)cc1 [DIMINAZENE] | 4.4 µM | – | – | – | 9.3 °C | 7.9 °C | – | – | – | –
4 | 14 µM | 6.2 µM | 3.9 µM | 27 µM | 52 µM | 1.5 °C | – | Cc1nc(-c2c3ccccc3nc3ccccc23)sc1CCOC(=O)c1ccc(N/N=N/c2ccc(C(=O)OCCN3CCCCC3)cc2)cc1 | 3.2 µM | – | 0.2 °C | 1.9 °C | 2.4 °C | – | – | – | – | –
5 | 14 µM | > 100 µM | – | 15 µM | 17 µM | – | – | O=C(OCCN1CCOCC1)c1ccc(/N=N/Nc2ccc(C(=O)OCCN3CCOCC3)cc2)cc1 | 6.8 µM | – | – | – | 3.6 °C | – | 1.4 °C | – | – | –
6 | 15 µM | 3.4 µM | 3.5 µM | 26 µM | 45 µM | – | – | Cc1nc(-c2c3ccccc3nc3ccccc23)sc1CCOC(=O)c1ccc(N/N=N/c2ccc(C(=O)OCCN3CCCC3)cc2)cc1 | 2.8 µM | – | 0.3 °C | 1.5 °C | 2.9 °C | 1.4 °C | – | – | – | –
7 | – | 67 µM | > 100 µM | – | – | – | – | Nc1ccc2c(=O)c3ccc(N)cc3[nH]c2c1 | – | – | – | – | – | – | – | – | – | –
8 | 21 µM | 28 µM | 5.3 µM | 26 µM | 36 µM | – | – | Cc1nc(-c2c3ccccc3nc3ccccc23)sc1CCOC(=O)c1ccc(N/N=N/c2ccc(C(N)=O)cc2)cc1 | 96 µM | – | – | – | – | – | – | – | – | –
9 | 25 µM | – | 0.1 µM | 3.8 µM | 4.5 µM | – | 0.05 µM | COc1cc(NS(C)(=O)=O)ccc1Nc1c2ccccc2nc2ccccc12 [AMSACRINE] | 8.9 µM | – | – | 4 °C | – | 1 °C | – | – | – | –
10 | 24 µM | – | > 100 µM | 20 µM | 17 µM | – | – | Cc1nc(-c2c3ccccc3nc3ccccc23)sc1CCOC(=O)c1ccc(N)cc1 | 230 µM | – | – | 0.8 °C | 1.1 °C | 0.4 °C | – | – | – | –
11 | 16 µM | 3.2 µM | 3.1 µM | 35 µM | 66 µM | – | – | Cc1nc(-c2c3ccccc3nc3ccccc23)sc1CCOC(=O)c1ccc(/N=N/Nc2ccc(C(=O)OCCN(C)C)cc2)cc1 | 3.6 µM | 3 °C | < 0.2 °C | 1.7 °C | – | – | – | 1.8 °C | – | –
12 | 12 µM | 66 µM | 16 µM | 18 µM | 31 µM | – | – | Cc1nc(-c2c3ccccc3nc3ccccc23)sc1CCOC(=O)c1ccc(N/N=N/c2ccc(C(=N)N)cc2)cc1 | 2.9 µM | – | – | 2.4 °C | – | – | – | – | – | –
13 | 23 µM | 80 µM | > 100 µM | 22 µM | 18 µM | – | – | c1ccc(-c2c3ccccc3nc3ccccc23)cc1 | 175 µM | – | 0.4 °C | – | 1.3 °C | 0.4 °C | – | – | 0.6 °C | –
14 | 24 µM | 2.7 µM | 0.47 µM | 20 µM | 14 µM | – | – | Nc1ccc2cc3ccc(N)cc3nc2c1 [PROFLAVINE] | – | – | 7 °C | 24.4 °C | – | 11.5 °C | – | – | – | 16.4 °C
15 | 19 µM | 100 µM | > 100 µM | 25 µM | 33 µM | – | – | CC(=O)c1ccc(N/N=N/c2ccc(C(=O)OCCc3sc(-c4c5ccccc5nc5ccccc45)nc3C)cc2)cc1 | 123 µM | – | – | – | – | – | – | – | – | –
16 | 22 µM | 2 µM | 1.2 µM | 19 µM | 16 µM | – | – | Nc1ccc2c(-c3ccccc3)c3ccc(N)cc3nc2c1 | – | – | 3.3 °C | 20.3 °C | 11.7 °C | 6.9 °C | – | – | – | –
17 | 17 µM | 32 µM | 2.6 µM | 28 µM | 39 µM | – | – | Cc1nc(-c2c3ccccc3nc3ccccc23)sc1CCOC(=O)c1ccc(N/N=N/c2ccc(C(=O)OCCN3CCOCC3)cc2)cc1 | 6.1 µM | 2.4 °C | – | 0.9 °C | – | – | – | – | – | –
18 | 11 µM | > 100 µM | – | 13 µM | 14 µM | 7.7 °C | – | O=C(OCCN1CCCCC1)c1ccc(/N=N/Nc2ccc(C(=O)OCCN3CCCCC3)cc2)cc1 | 5.7 µM | – | – | – | 14.5 °C | – | – | – | – | –

Row | Structure (SMILES) | Q [2] | IC50 [3] | IC50 [6] | Q [7] | Q [9] | Tm shift [12] | IC50 [14] | CC50 [1] | Tm shift [4] | Tm shift [5] | Tm shift [8] | Tm shift [10] | Tm shift [11] | Tm shift [13] | Tm shift [15] | Tm shift degreeC [16] | Tm shift [17]
19 | c1ccc2nc3ccccc3cc2c1 [ACRIDINE] | 26 µM | 45 µM | > 100 µM | 24 µM | 22 µM | – | – | 142 µM | – | 0.8 °C | 0.7 °C | 1.7 °C | 0.7 °C | – | – | – | –
